Laboratory results as given in ChEMBL document CHEMBL1149397, “Trace amine-associated receptor agonists: synthesis and evaluation of thyronamines and related analogues” (J Med Chem, 2006).
The source made the active and inactive calls. The rule behind the calls is not given here.

What was measured:
[1] = target: Trace amine-associated receptor 1 (Mus musculus, UniProt Q923Y8); assay: Activity at mouse TAAR1 by measuring cAMP accumulation in HEK293 cells; format: functional, cell-based
Summary of the method: (§1)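 HEK293 cells stably transfected with rat or mouse TAAR1, harvested and preincubated in Krebs-Ringer-HEPES with 200 µM IBMX. Then 1 h at 37 °C in KRH with 100 µM IBMX plus test compound, forskolin (10 µM) or DMSO vehicle. cAMP was measured by [³H]cAMP competitive binding after boiling, as % of forskolin control. EC₅₀ came from concentration-response curves, triplicate runs, averaged over experiments.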

[2] = target: Trace amine-associated receptor 1 (Rattus norvegicus, UniProt Q923Y9); assay: Activity at rat TAAR1 by measuring cAMP accumulation in HEK293 cells; format: functional, cell-based; summary of the method: as §1
Sequence of Trace amine-associated receptor 1 (Rattus norvegicus, UniProt Q923Y9) (Q923Y9 whole entry): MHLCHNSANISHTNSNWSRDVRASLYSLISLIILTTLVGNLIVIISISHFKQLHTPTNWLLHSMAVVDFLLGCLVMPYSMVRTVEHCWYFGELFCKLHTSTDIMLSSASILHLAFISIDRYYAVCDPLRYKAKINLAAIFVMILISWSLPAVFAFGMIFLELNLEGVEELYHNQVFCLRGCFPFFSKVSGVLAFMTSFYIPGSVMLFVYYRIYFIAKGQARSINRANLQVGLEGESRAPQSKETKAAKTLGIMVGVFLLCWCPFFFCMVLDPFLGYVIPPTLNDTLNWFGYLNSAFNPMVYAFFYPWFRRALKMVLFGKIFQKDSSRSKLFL

Mus musculus [3] = assay: Efficacy for hypothermia induction in ip dosed C57BL/6J mice; format: functional
Summary of the method: (§2)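 Male C57BL/6J mice, about 7-10 weeks old, dosed i.p. at 2, 10, 25 or 50 mg/kg. Vehicle was 100% DMSO, or 60-65% DMSO in saline for some compounds. Rectal temperature was taken before dosing and at 30, 60, 120, 180, 240 and 1440 min, with room at 19-21 °C. Groups were 2-4 mice, analysed by two-way ANOVA with Bonferroni post hoc tests (P < 0.05).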

Mus musculus [4] = assay: Hypothermia induction in C57BL/6J mice at 50 mg/kg, ip; format: functional, organism-based; parameters: dose 50 mg/kg; summary of the method: as §2

Sequence of Trace amine-associated receptor 1 (Mus musculus, UniProt Q923Y8) (Q923Y8 whole entry): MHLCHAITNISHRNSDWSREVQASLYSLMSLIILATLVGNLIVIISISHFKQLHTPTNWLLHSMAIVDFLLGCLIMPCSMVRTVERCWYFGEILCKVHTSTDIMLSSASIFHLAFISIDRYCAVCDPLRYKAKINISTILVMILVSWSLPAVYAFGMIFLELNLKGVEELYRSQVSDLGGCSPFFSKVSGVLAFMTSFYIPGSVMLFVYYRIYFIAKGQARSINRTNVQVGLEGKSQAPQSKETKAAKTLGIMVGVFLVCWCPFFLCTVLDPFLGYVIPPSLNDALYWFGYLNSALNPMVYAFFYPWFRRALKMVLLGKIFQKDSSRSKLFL

`NCCc1ccc(OCc2ccc(C(F)(F)F)cc2)c(I)c1` was tested, and the EC50 [1] was 284 nM and the EC50 [2] was greater than 1000 nM.

Work on `NCCc1ccc(Oc2ccccc2)c(I)c1` yielded an EC50 [1] of 35 nM, an ED50 (Mus musculus [3]) of 30 µmol/kg and an EC50 [2] of 2.4 nM. The Activity (Mus musculus [4]) was “Active”.

`CCNCCc1ccc(OCc2ccccc2)cc1` gave an EC50 [1] of 71 nM and an EC50 [2] greater than 1000 nM.

`NCCc1ccc(OCc2ccccc2)c(I)c1` gave an EC50 [1] of 221 nM and an EC50 [2] of 77 nM.

`Cc1cc(CCN)ccc1Oc1ccc(O)cc1` was tested, and the EC50 [1] was 116 nM, the EC50 [2] was 33 nM and the Activity (Mus musculus [4]) was “Active”.

Compound `NCCc1ccc(OCC(=O)c2ccccc2)cc1` has an EC50 [1] of 83 nM and an EC50 [2] of 309 nM.

In the case of `NCCc1ccc(OCc2ccc(F)cc2)cc1`, the EC50 [1] is reported as 38.5 nM and the EC50 [2] is reported as 72 nM.

For `NCCc1ccc(OCc2ccccc2)cc1`, the EC50 [1] was 168 nM and the EC50 [2] was 209 nM.

In the case of `CNCCc1ccc(OCc2ccccc2)c(I)c1`, the EC50 [1] is reported as 106 nM and the EC50 [2] is reported as 68 nM.

Compound `NCCc1ccc(OCCCc2ccccc2)cc1` has an EC50 [1] of 102 nM and an EC50 [2] of 89 nM.

Work on `NCCc1ccc(OCCCCc2ccccc2)cc1` yielded an EC50 [1] of 80 nM and an EC50 [2] of 43 nM.

`NCCc1cc(I)c(Oc2cc(I)c(O)c(I)c2)c(I)c1` gave an EC50 [1] greater than 1000 nM.

`OCCc1ccc(Oc2ccc(O)cc2)c(I)c1` gave an EC50 [1] greater than 1000 nM and an EC50 [2] greater than 1000 nM.

Compound `CCCCNCCc1ccc(OCc2ccccc2)cc1` has an EC50 [1] greater than 1000 nM and an EC50 [2] greater than 1000 nM.

`c1ccc(CNCCc2ccc(OCc3ccccc3)cc2)cc1` gave an EC50 [1] greater than 1000 nM and an EC50 [2] greater than 1000 nM.

`CNCCc1ccc(Oc2ccc(C(F)(F)F)cc2)c(I)c1` gave an EC50 [1] greater than 1000 nM and an EC50 [2] greater than 1000 nM.

In the case of `CNCCc1ccc(OCc2ccc(C(F)(F)F)cc2)cc1`, the EC50 [1] is reported as 12 nM, the EC50 [2] is reported as 61 nM and the Activity (Mus musculus [4]) is reported as “Active”.

`NCCc1cc(I)c(Oc2ccc(O)cc2)c(I)c1` was tested, and the EC50 [1] was 371 nM.

In the case of `CNCCc1ccc(Oc2ccc(F)cc2)c(I)c1`, the EC50 [1] is reported as 32.5 nM, the EC50 [2] is reported as 2.7 nM and the Activity (Mus musculus [4]) is reported as “Active”.

With `COc1cccc(COc2ccc(CCN)cc2)c1` the EC50 [1] was 194 nM and the EC50 [2] was 141 nM.

`NCCc1ccc(Oc2ccc(O)cc2)cc1` [THYRONAMINE] showed an EC50 [1] of 1000 nM.

`NCCc1ccc(OCCc2ccccc2)cc1` was tested, and the EC50 [1] was 207 nM and the EC50 [2] was 203 nM.

`NCCc1ccc(Oc2cc(I)c(O)c(I)c2)c(I)c1` showed an EC50 [1] greater than 1000 nM and an EC50 [2] greater than 1000 nM.

For `CNCCc1ccc(Oc2ccc(OC)cc2)c(I)c1`, the EC50 [1] was greater than 1000 nM and the EC50 [2] was 107 nM.

`NCCc1ccc(Oc2ccc(O)c(I)c2)c(I)c1` gave an EC50 [1] of 1000 nM.

For `CN(C)CCc1ccc(OCc2ccccc2)cc1`, the EC50 [1] was 192 nM and the EC50 [2] was greater than 1000 nM.

With `COc1cc(COc2ccc(CCN)cc2)cc(OC)c1` the EC50 [1] was 123 nM and the EC50 [2] was 333 nM.

Compound `NCCc1ccc(OCc2ccc([N+](=O)[O-])cc2)cc1` has an EC50 [1] of 21.5 nM and an EC50 [2] of 64 nM.

For `CCCNCCc1ccc(OCc2ccccc2)cc1`, the EC50 [1] was greater than 1000 nM and the EC50 [2] was greater than 1000 nM.

Compound `CNCCc1ccc(Oc2ccc(O)cc2)c(I)c1` has an EC50 [1] of 221 nM and an EC50 [2] of 18 nM.

In the case of `Cc1cc(C)cc(COc2ccc(CCN)cc2)c1`, the EC50 [1] is reported as 98 nM and the EC50 [2] is reported as 137 nM.

Work on `NCCc1ccc(OCc2ccc(C(F)(F)F)cc2)cc1` yielded an EC50 [1] of 20.2 nM and an EC50 [2] of 55 nM.

`NCCc1cc(I)c(Oc2ccc(O)c(I)c2)c(I)c1` showed an EC50 [1] greater than 1000 nM.

`CNCCc1ccc(OCc2ccccc2)cc1` was tested, and the EC50 [1] was 54 nM and the EC50 [2] was 119 nM.

For `NCCc1ccc(OCc2c(F)c(F)c(F)c(F)c2F)cc1`, the EC50 [1] was greater than 1000 nM and the EC50 [2] was greater than 1000 nM.

Compound `NCCc1ccc(Oc2ccccc2)cc1` has an EC50 [1] of 296 nM and an EC50 [2] of 38 nM.

Work on `NCCc1ccc(Oc2ccc(O)c(I)c2)cc1` yielded an EC50 [1] greater than 1000 nM and an EC50 [2] of 800 nM.

`NCCc1ccc(Oc2cc(I)c(O)c(I)c2)cc1` was tested, and the EC50 [1] was greater than 1000 nM and the EC50 [2] was greater than 1000 nM.
